KCNK3 inh: human KCNK3 channel inhibition, primary screen; AID 602410; 340,000 compounds, 0.84% hits; CHO-KCNK3 thallium flux, FluxOR fluorescence; active compounds read low; O14649; B-score at 10 µM;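 active = B-score under library mean minus 4 SD, starting fluorescence ratio at most library mean plus 5 SD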;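 note: more negative B-score means stronger inhibition of thallium flux through KCNK3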
Target sequence (O14649 whole entry, looked up): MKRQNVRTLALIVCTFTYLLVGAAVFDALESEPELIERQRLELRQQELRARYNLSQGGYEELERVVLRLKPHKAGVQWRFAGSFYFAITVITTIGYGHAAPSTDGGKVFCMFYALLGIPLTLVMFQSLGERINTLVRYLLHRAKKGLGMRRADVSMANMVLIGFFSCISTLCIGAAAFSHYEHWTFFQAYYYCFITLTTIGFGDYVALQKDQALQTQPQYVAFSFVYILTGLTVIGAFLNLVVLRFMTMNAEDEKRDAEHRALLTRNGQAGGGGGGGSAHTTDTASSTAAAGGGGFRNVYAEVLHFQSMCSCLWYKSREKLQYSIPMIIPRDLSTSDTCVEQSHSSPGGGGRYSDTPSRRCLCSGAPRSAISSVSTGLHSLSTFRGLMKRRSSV
KCNQ1 pot: potentiators or activators of human KCNQ1 potassium channel; P51787; CHO-K1 KCNQ1, thallium flux FluxOR fluorescence; active compounds read high; B-score at 10 µM; 310,000 compounds, 0.35% hits; AID 2648;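 active = fluorescence ratio B-score, a plate-corrected score, at least three library SD, with initial intensity B-score within 5 SD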
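Schedule – 37 °C overnight plating, 90-min dark dye load, 20-min compound pretreatment · System – stable KCNQ1 CHO-K1 line · Probe or stimulus – thallium- and potassium-containing depolarizing buffer · Measured by – kinetic FluxOR fluorescence, 10 s baseline plus 110 s post-stimulus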
hERG rescue: shields human hERG channel from block by proarrhythmic agents; CHO-hERG, FluxOR thallium flux, dofetilide IC70 present; activation (rescue from dofetilide block), less the hit threshold, % at 10 µM; 310,000 compounds, 0.51% hits; AID 1511;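 active = activation above the mean of controls blocked by dofetilide plus 5 SD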;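 note: thallium influx through hERG after potassium depolarization seen as dye fluorescence rise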
KCNQ1 block: blocks the human KCNQ1 potassium channel; P51787; CHO-K1 KCNQ1, FluxOR thallium flux fluorescence; active compounds read high; B-score at 10 µM; 310,000 compounds, 1.3% hits;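 active = compounds whose thallium flux B-score, printed positive for inhibition, exceeds three library SD while starting fluorescence stays within three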;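 note: channel opened by potassium depolarization with thallium stimulus after 20 min compound exposure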
Kir21 inh: inhibitors of mouse Kir2.1 inward-rectifier potassium channel | P35561 | HEK293-Kir2.1, FluxOR thallium flux fluorescence; active compounds read low | B-score at 10 µM | 310,000 compounds, 0.85% hits | AID 1672;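 active = fluorescence ratio B-score at or below minus 3 SD of library scores, with starting-brightness B-score within 2 SD, cut at about -4.2 in these data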;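 note: channel flux triggered by added potassium and thallium sulfate stimulus; B-score of peak minus minimum fluorescence over baseline after thallium stimulus; more negative B-score means stronger Kir2.1 block with less thallium influx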
Target sequence (P35561 whole entry, looked up): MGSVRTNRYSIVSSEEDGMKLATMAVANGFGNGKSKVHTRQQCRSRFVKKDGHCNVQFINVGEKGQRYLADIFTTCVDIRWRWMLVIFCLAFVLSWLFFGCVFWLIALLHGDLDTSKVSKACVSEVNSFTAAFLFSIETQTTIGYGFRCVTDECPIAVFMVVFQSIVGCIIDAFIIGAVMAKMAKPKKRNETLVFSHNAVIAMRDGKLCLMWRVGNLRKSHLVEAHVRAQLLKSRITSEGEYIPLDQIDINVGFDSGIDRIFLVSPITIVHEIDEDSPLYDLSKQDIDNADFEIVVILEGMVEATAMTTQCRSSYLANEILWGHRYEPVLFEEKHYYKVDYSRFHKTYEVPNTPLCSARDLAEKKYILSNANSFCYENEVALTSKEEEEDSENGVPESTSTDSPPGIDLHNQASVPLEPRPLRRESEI
KCNK9 inh: inhibitors of human KCNK9 two-pore domain potassium channel; 310,000 compounds, 1.2% hits; HEK293 KCNK9, FluxOR thallium flux fluorescence; active compounds read low; Q9NPC2; B-score at 10 µM; AID 488922;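 active = ratio B-score over 3 SD below the library mean, with starting fluorescence within 5 SD of its mean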;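 note: negative B-score means less thallium flux so channel inhibition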
KCNQ1 block val: human KCNQ1 channel inhibition, validation assay. shares compounds with KCNQ1 block. KCNQ1 cell line, FluxOR thallium flux fluorescence. inhibition, % at 10 µM. 1,600 compounds, 93% hits. AID 588353;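 active = primary screen active, with duplicate mean exceeding buffer control mean plus 3 SD of buffer wells, cut at about 28% in these data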
CHO Tl flux: counter-screen for KCNQ1 inhibitors: effect in parental CHO cells. shares compounds with KCNQ1 block. parental CHO-K1, FluxOR thallium flux fluorescence ratio; active compounds read low; zero means no signal rise above baseline. fluorescence ratio (Tl flux) at 10 µM. 1,600 compounds, 21% hits. AID 588366;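 active = mean of duplicate thallium-flux fluorescence ratios in parental host cells more than 5 SD below the buffer control mean, cut at about 0.38 in these data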;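 note: ratio is peak minus minimum fluorescence divided by baseline fluorescence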
KCNQ1 ephys val: blocks human KCNQ1 current in automated patch clamp. shares compounds with KCNQ1 block. 490 compounds, 20% hits. KCNQ1-CHO cells. calls only at 10 µM;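 active = KCNQ1 current drop exceeding 3 SD of negative control wells, seen in both duplicate runs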;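 note: steady state current during a 2 s step from -80 to +40 mV; negative values mean current inhibition and positive values mean potentiation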
KCNQ2 spec: rat KCNQ2 inhibition in KCNQ1 inhibitor specificity screen; 1,600 compounds, 71% hits; inhibition, % at 10 µM; AID 651746; KCNQ2 cells, FluxOR thallium flux fluorescence; shares compounds with KCNQ1 block;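 active = mean percent inhibition of the KCNQ2 thallium signal more than 5 SD above the buffer-only control wells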;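 note: KCNQ2 expressed in CHO cells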
KCNQ1-KCNE1 inh: KCNQ1 inhibitor that also blocks human KCNQ1/KCNE1 channel | inhibition, % at 10 µM | KCNQ1/KCNE1 cells, FluxOR thallium flux fluorescence | shares compounds with KCNQ1 block | 1,600 compounds, 77% hits;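 active = mean percent inhibition of duplicate wells above the buffer-only control mean plus 3 SD of those controls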
KCNK9 block conf: confirmation of human KCNK9 potassium channel inhibitors; shares compounds with KCNK9 inh; HEK293 KCNK9 cells, FluxOR thallium flux fluorescence; inhibition, % at 10 µM; 4,900 compounds, 43% hits; AID 492992;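 active = thallium signal inhibited by more than 5 SD of the compound-free buffer control wells, on both duplicate plates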
Kir2-1 spec: tests whether KCNK9 modulators also affect mouse Kir2.1; shares compounds with KCNK9 inh; inhibition, % at 10 µM; AID 492993; Kir2.1 cells, FluxOR thallium flux fluorescence; 4,900 compounds, 4% hits;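 active = thallium signal drop more than 5 SD beyond the mean of the no-compound control wells, seen in both duplicate plates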;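 note: signal is fluorescence rise after thallium addition divided by baseline fluorescence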
KCNK9 uninduced: non-induced cell nonspecific activity of KCNK9 modulators | shares compounds with KCNK9 inh | inhibition, % at 10 µM | non-induced KCNK9-HEK293, FluxOR thallium flux | 4,900 compounds, 40% hits;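 active = thallium signal drop beyond 5 SD of the untreated control mean, on both duplicate plates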
KCNK3 inh conf: human KCNK3 channel inhibition, confirmation assay | shares compounds with KCNK3 inh | CHO-KCNK3 thallium flux, FluxOR fluorescence; 0% buffer, 100% carvedilol maximal block | ratio percent of control, % at 10 µM | 2,400 compounds, 99% hits | AID 651638;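 active = ratio percent of control, averaged over triplicates, above buffer control mean plus 5 SD, cut at about 64% in these data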;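 note: ratio is the fluorescence rise from min to max over baseline after thallium stimulus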
KCNK3 uninduced: activity in cells without induced KCNK3 expression; shares compounds with KCNK3 inh; non-induced KCNK3 parental cells, FluxOR thallium flux; active compounds read low; thallium flux ratio (lower = more inhibition) at 10 µM; 2,400 compounds, 40% hits; AID 651747;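 active = thallium flux ratio, averaged over three wells, more than 5 SD below the buffer control mean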;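 note: host cells are CHO cells without KCNK3 induction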
Large screens that a line does not name were inactive (follow-up assays come after a bar, where shown). A selection: hits, their analogues and other compounds. The true share with any hit is near 3.8%.

COc1ccccc1CN1CCCC(C(=O)c2ccccc2OC)C1 (stereo not drawn)	none
O=S1(=O)N(Cc2ccc(F)cc2)CCCN1Cc1ccccc1Cl	KCNK3 inh -11.9, KCNK9 inh -8.34 | KCNK9 block conf 74.0% | Kir2-1 spec inactive | KCNK9 uninduced 41.5% | KCNK3 inh conf 124.7 | KCNK3 uninduced 0.137
CSc1ccc(C(=O)C2CCCN(Cc3cccnc3)C2)cc1 (stereo not drawn)	none
CNC(=O)OCc1n(C)cc[n+]1C	none
O=C(c1ccco1)c1cn(Cc2ccc(Cl)cc2)c2ccccc12	KCNK9 inh -8.71 | KCNK9 block conf 56.5% | Kir2-1 spec inactive | KCNK9 uninduced 37.0%
Oc1ccc2ccccc2c1CN1CC=C(c2ccccc2)CC1	none | KCNK9 block conf inactive | Kir2-1 spec inactive | KCNK9 uninduced inactive
C#C[C@]1(O)CC[C@H]2[C@@H]3CCC4=Cc5nc6nc7ccccc7n6cc5C[C@]4(C)[C@H]3CC[C@@]21C	KCNK3 inh -15.7 (no result: KCNQ1 pot, hERG rescue, KCNQ1 block, Kir21 inh, KCNK9 inh) | KCNK3 inh conf 131.7 | KCNK3 uninduced 0.119
COc1ccc(OC)c(NP(=O)(Oc2ccccc2)Oc2ccccc2)c1	none
O=C1/C(=C/c2cc3c(cc2Cl)OCO3)N2CCC1CC2	none (no result: KCNK3 inh)
CCCCCn1c(=O)c(C(=O)Nc2ccccc2S(N)(=O)=O)c(O)c2ccccc21	KCNQ1 block 9 | KCNQ1 block val 75.0 | CHO Tl flux inactive | KCNQ2 spec inactive | KCNQ1-KCNE1 inh inactive
Cc1ccc(O)c(C(=O)c2cc(C(=O)NCCC(C)C)c(=O)n(CCC(C)C)c2)c1	KCNK3 inh -9.48, KCNQ1 block 19 | KCNQ1 block val 129.5 | CHO Tl flux inactive | KCNQ1 ephys val inactive | KCNQ2 spec 125.7% | KCNQ1-KCNE1 inh 124.0% | KCNK3 inh conf 131.7 | KCNK3 uninduced 0.156
Brc1cccc(CNCCc2ccc3c(c2)OCO3)c1	KCNQ1 block 6 | KCNQ1 block val 100.5 | CHO Tl flux inactive | KCNQ1 ephys val active | KCNQ2 spec 85.7% | KCNQ1-KCNE1 inh 53.5%
COc1ccccc1N1CCN(Cc2cc(C)c(C)cc2O)CC1	none
CCOc1ccccc1CN1CCCC(C(=O)c2cc(F)ccc2F)C1 (stereo not drawn)	none | KCNK9 block conf inactive | Kir2-1 spec inactive | KCNK9 uninduced inactive
COc1ccc(Cl)cc1C(=O)C1CCCN(Cc2cnc(C)s2)C1 (stereo not drawn)	none
OC[C@@H](O)CCl	none (no result: KCNK3 inh)
COc1ccccc1OCCCn1cc(C(=O)c2ccco2)c2ccccc21	KCNK9 inh -9.76 | KCNK9 block conf 32.0% | Kir2-1 spec inactive | KCNK9 uninduced inactive
Cc1cc(OCC(=O)N[C@H](C(=O)O)c2ccccc2)c2c3c(c(=O)oc2c1)CCC3	none
CCOC(=O)C1(CCc2ccccc2)CCN(Cc2cccc3cnccc23)CC1	none | KCNK9 block conf inactive | Kir2-1 spec inactive | KCNK9 uninduced inactive
Fc1ccc(C2=CCN(C(c3cccs3)c3nnnn3CCc3ccccc3)CC2)cc1 (stereo not drawn)	KCNK9 inh -14.4 | KCNK9 block conf 60.5% | Kir2-1 spec inactive | KCNK9 uninduced 35.5%
Cc1sc2c(c1C)C(c1ccc(C(C)(C)C)cc1)=NCC(=O)N2CC(=O)Nc1nccs1	KCNQ1 block 6 | KCNQ1 block val 83.5 | CHO Tl flux inactive | KCNQ2 spec inactive | KCNQ1-KCNE1 inh 94.0%
O=C(Nc1ccccc1)c1cccn(Cc2ccccc2)c1=O	none
CC1CCC(C(C)C)C(OC(=O)Cn2c(COc3ccccc3)[n+](C)c3ccccc32)C1 (stereo not drawn)	KCNK3 inh -8.93, KCNQ1 block 10, Kir21 inh -16.6, KCNK9 inh -12.5 | KCNK9 block conf 73.5% | Kir2-1 spec 77.0% | KCNK9 uninduced inactive | KCNK3 inh conf 122.0 | KCNK3 uninduced inactive
CCOP(=O)(/C=C(\Cl)c1ccccc1)C(O)c1ccc(F)cc1 (stereo not drawn)	none
O=C(NCc1ccccc1)c1cccn(Cc2cccc(Cl)c2)c1=O	KCNK9 inh -11.1 | KCNK9 block conf 57.0% | Kir2-1 spec inactive | KCNK9 uninduced 30.5%
O=C1/C(=C\c2ccncc2)N2CCC1CC2	none
O=c1[nH]c(=S)n(-c2ccccc2)c(O)c1/C=N/N1CCOCC1	none
COc1ccc(C2c3c(nc(C)[nH]c3=O)Oc3c2c(=O)oc2ccccc32)cc1 (stereo not drawn)	none (no result: KCNK3 inh)
COc1ccc(-[n+]2c(-c3ccccc3)cc(-c3ccc(C)cc3)cc2-c2ccccc2)cc1	KCNK3 inh -8.87, KCNQ1 block 15, Kir21 inh -12.8, KCNK9 inh -16.4 | KCNQ1 block val 94.5 | CHO Tl flux inactive | KCNQ1 ephys val active | KCNQ2 spec 109.3% | KCNQ1-KCNE1 inh 163.0% | KCNK9 block conf 60.5% | Kir2-1 spec 78.0% | KCNK9 uninduced 29.5%
CCOC(=O)C(O)(c1ccc(NC(=O)c2ccc(Cl)c(Cl)c2)cc1)C(F)(F)F (stereo not drawn)	KCNQ1 block 6 | KCNQ1 block val 123.0 | CHO Tl flux inactive | KCNQ1 ephys val inactive | KCNQ2 spec 93.0% | KCNQ1-KCNE1 inh 144.5%
